From ChEMBL document CHEMBL1649568, “Efficacy of aerosol MP-376, a levofloxacin inhalation solution, in models of mouse lung infection due to Pseudomonas aeruginosa” (Antimicrob Agents Chemother, 2009) come the findings set out here.

Values after ≈ are worked out from the molar mass of the structure shown.

For series [1], the system named is Pseudomonas aeruginosa. Briefly: Antimicrobial activity against Pseudomonas aeruginosa ATCC 27853 infected in Swiss neutropenic mouse assessed as mouse survival rate at 400 mg/kg BID administered 24 hrs post infection through aerosol. It is filed as functional. Summed up:
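Female Swiss mice were made neutropenic (cyclophosphamide 150 mg/kg i.p., days 1 and 3) and infected intratracheally on day 4 with ATCC 27853, 0.05 ml at ca. 1–6 × 10⁵ CFU/ml. Aerosol via microsprayer to the bifurcation (50 µl) under isoflurane, twice daily for 48 h from 24 h postinfection. Survival observed to 9 days postinfection, n = 10.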

Series [2] concerns Pseudomonas aeruginosa. Briefly: Antimicrobial activity against Pseudomonas aeruginosa isolate NH57388A by broth microdilution method. It is filed as functional. Summed up:
(§1)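 Broth microdilution per CLSI. Inoculum 5 × 10⁵ CFU/ml, twofold dilutions of antibiotic in medium, 24 h at 35°C. Growth read at 600 nm and by eye with a reading mirror. MIC is the lowest concentration with no visible growth.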
In general terms: In broth dilution the organism is exposed to a series of concentrations in liquid medium.

For series [3], the species on record is Mus musculus. The series can be described thus: Toxicity in Pseudomonas aeruginosa ATCC 27853 infected Swiss mouse. Format: functional.
Series [4] relates to Pseudomonas aeruginosa. The series can be described thus: Antimicrobial activity against Pseudomonas aeruginosa ATCC 27853 by broth microdilution method. It is filed as functional. Summed up:
as §1

For series [5], the system named is Mus musculus. Briefly: Cmax in mouse at 60 mg/kg, ip administered as single dose. The arrangement: dose 60 mg/kg, route intraperitoneal. To be noted: in vivo. Format: ADME, organism-based.
The test system of series [6] is Pseudomonas aeruginosa. The series can be described thus: Antimicrobial activity against Pseudomonas aeruginosa ATCC 27853 infected in Swiss neutropenic mouse assessed as reduction in lung bacterial load at 32 mg/kg, ip BID administered 24 hrs post infection. To be noted: route intraperitoneal. Format: functional. Summed up: (§2)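 Female Swiss mice (5–6 wk) made neutropenic with cyclophosphamide 150 mg/kg i.p. on days 1 and 3. On day 4, intratracheal instillation of 0.05 ml strain ATCC 27853 suspension at ca. 1–6 × 10⁵ CFU/ml. From 24 h postinfection, two i.p. doses over 24 h, n = 8. Lungs taken 12–16 h after the last dose, homogenized in saline and plated; mean log CFU/lung compared with an untreated baseline group.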

In series [7] the test system is Pseudomonas aeruginosa. Briefly: Antimicrobial activity against Pseudomonas aeruginosa ATCC 27853 infected in Swiss neutropenic mouse assessed as reduction in lung bacterial load at […], ip BID administered 24 hrs post infection. To be noted: route intraperitoneal. It is filed as functional.
In series [8] the test system is Pseudomonas aeruginosa. Briefly: Antimicrobial activity against Pseudomonas aeruginosa NH57388A infected in Swiss neutropenic mouse assessed as lung bacterial load at 30 mg/kg, ip BID administered 24 hrs post infection (reference value: 8.89 logCFU). It is filed as functional. To be noted: route intraperitoneal.
Series [9] deals with Pseudomonas aeruginosa. The series can be described thus: Antimicrobial activity against Pseudomonas aeruginosa NH57388A infected in Swiss neutropenic mouse assessed as lung bacterial load at 15 mg/kg, ip BID administered 24 hrs post infection (reference value: 8.89 logCFU). Format: functional. To be noted: route intraperitoneal.
In series [10] the test system is Pseudomonas aeruginosa. The series can be described thus: Antimicrobial activity against Pseudomonas aeruginosa NH57388A infected in Swiss neutropenic mouse assessed as lung bacterial load at 60 mg/kg, ip BID administered 24 hrs post infection (reference value: 8.89 logCFU). It is filed as functional. To be noted: route intraperitoneal.
The subject of series [11] is Mus musculus. Briefly: Cmax in mouse at 60 mg/kg, administered as single dose through aerosol. It is filed as ADME, organism-based. The arrangement: dose 60 mg/kg. To be noted: in vivo, inhaled_or_intranasal.
Series [12] has as its system Pseudomonas aeruginosa. Briefly: Antimicrobial activity against Pseudomonas aeruginosa ATCC 27853 infected in Swiss neutropenic mouse assessed as reduction in lung bacterial load at 63 mg/kg, ip BID administered 24 hrs post infection. To be noted: route intraperitoneal. It is filed as functional. Summed up: as §2
Series [13] concerns Pseudomonas aeruginosa. Briefly: Bactericidal activity against Pseudomonas aeruginosa NH57388A infected in Swiss neutropenic mouse assessed as reduction in lung bacterial load at 60 mg/kg BID administered 24 hrs post infection through aerosol. It is filed as functional. The method, boiled down: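 In the chronic alginate-embedded NH57388A lung infection (cyclophosphamide 150 mg/kg i.p. once, 4 days before; about 10⁸ CFU/ml inoculum), mice got aerosol doses by microsprayer (50 µl, isoflurane) twice daily for 3 days from 24 h postinfection. Lungs homogenized and plated 12–16 h after the final dose; log CFU/lung.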

Series [14] deals with Pseudomonas aeruginosa. The series can be described thus: Antimicrobial activity against Pseudomonas aeruginosa ATCC 27853 infected in Swiss neutropenic mouse assessed as mouse survival rate at 60 mg/kg BID administered 24 hrs post infection through aerosol.

A word on the MIC: it is the lowest concentration that inhibits growth of the organism.

On to `C[C@H]1[C@H](NC(=O)/C(=N\OC(C)(C)C(=O)O)c2csc(N)n2)C(=O)N1S(=O)(=O)O` [AZTREONAM], for which, in series [1], the Activity came to 20%. Further, the MIC in series [2] and in [4] was 4 µg/mL (≈ 9.19 µM) in each case. Further, in series [3], the MTD is 400 mg/kg.
As to `C[C@H]1COc2c(N3CCN(C)CC3)c(F)cc3c(=O)c(C(=O)O)cn1c23.C[C@H]1COc2c(N3CCN(C)CC3)c(F)cc3c(=O)c(C(=O)O)cn1c23.O` [LEVOFLOXACIN], the Cmax amounted to 18.6 mg/kg in [5] and 550 mg/kg in series [11]. Moreover, the log10cfu in series [6] is 0.65; in series [7] it was 3.5; in series [8], 5.73; in [9], 7.83; in series [10], 4.93; in series [12] it was 2.7.
As for `NC[C@H]1O[C@H](O[C@H]2[C@H](O)[C@@H](O[C@H]3O[C@H](CO)[C@@H](O)[C@H](N)[C@H]3O)[C@H](N)C[C@@H]2N)[C@H](N)C[C@@H]1O` [TOBRAMYCIN], the MIC in [2] is 0.5 µg/mL (≈ 1.07 µM); in [4], 0.25 µg/mL (≈ 0.535 µM). For the same molecule, in series [13], the log10cfu came to 2.9. For the same molecule, the Activity in series [14] is recorded as 60%. The MTD in [3] stood at 60 mg/kg.
